Only some compounds are listed: those with a hit (about 2.9% of all), similar ones and a draw of the others.
SUMO Mot1 rescue = inhibitors of SUMOylation pathway: yeast Mot1-301 growth rescue | growth rescue, % at 18.8 µM | 320,000 compounds, 1% hits | AID 2716 | S. cerevisiae Mot1-301 growth rescue, ATP luminescence, 38.5C; percent above DMSO median, 100 means doubled;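 active means every valid replicate shows activation above 250% relative to neutral control wells; inactive means the rest, any valid replicate at or below 250%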
NALP1 inh = NALP1 inhibition | S. cerevisiae NALP1/ASC/caspase-1 growth, X-gal OD620, 72 h | inhibition, % at 10 µM | 280,000 compounds, 0.61% hits | AID 2071; in the data active means inhibition mostly above about 24%, no sharp cut-off; inactive means mostly below about 32%
UBC9 SUMO inh = SUMOylation inhibition. inhibition, % at 35 µM. P63279. HTRF SUMOylation assay, SAE1/SAE2 + UBC9, in vitro. 290,000 compounds, 0.36% hits; in the data active means inhibition above about 50%, passing the limit was not always enough
Target sequence (P63279 whole entry, looked up): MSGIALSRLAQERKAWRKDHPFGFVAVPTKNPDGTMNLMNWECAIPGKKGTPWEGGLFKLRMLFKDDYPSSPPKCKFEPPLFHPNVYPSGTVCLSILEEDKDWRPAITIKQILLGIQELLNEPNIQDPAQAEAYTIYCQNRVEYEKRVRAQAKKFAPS
VIM-2 inhibitor = inhibitors of Pseudomonas aeruginosa VIM-2 metallo-beta-lactamase. purified VIM-2, nitrocefin hydrolysis, epi-absorbance fluorescence. inhibition, % at 5.6 µM. 290,000 compounds, 0.89% hits. AID 1527;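 active means inhibition above the mean of all tested compounds plus 3 SD, cutoff set per screening run, cut at about 7.5% in these data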;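 further: red hydrolysis product quenches plate fluorescence so inhibitors raise well fluorescence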
IMP-1 inh = blocks Pseudomonas aeruginosa IMP-1 metallo-beta-lactamase; 290,000 compounds, 0.45% hits; inhibition, % at 5.6 µM; purified IMP-1, nitrocefin hydrolysis, epi-absorbance fluorescence;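 active means inhibition above the mean plus 3 SD of all compounds in the same screening run, cut at about 4.5% in these data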
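System: purified IMP-1; amount: IMP-1 0.2 nM before substrate addition; compound: single dose, 5.6 µM; times: 25 °C, 15 min preincubation, 25 min reaction; signal: Epi-absorbance via hydrolysed-nitrocefin quenching of white-plate fluorescence, 480/530 nm, EDTA stop; benchmarks: DMSO with and without IMP-1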
FID counter = fluorescent intercalator displacement, NS3 helicase counter-screen | DNA fluorescent intercalator displacement, fluorescence | inhibition, % at 7.9 µM | 290,000 compounds, 0.17% hits; in the data active means inhibition above about 37%;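 further: higher means more ethidium bromide displaced from hairpin DNA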
Yeast Mot1 SUMO = SUMO pathway inhibitors in yeast Mot1-301 growth; AID 493004; 2,300 tested, under 10 active; S. cerevisiae Mot1-301 galactose growth, ATP luminescence, 24 h; -100 = growth of slx-deleted rescue strain; shares compounds with SUMO Mot1 rescue; growth activity, percent, % at 42 µM;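 active means Signal drops as the depositor expects, and the fitted half-maximal dose is no more than ten times the top valid tested dose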;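 further: more negative values mean stronger growth rescue toward the control strain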
A number is an active result; 0 = inactive; - = not tested or not shown; + = active, no number.

SMILES	SUMO Mot1 rescue	NALP1 inh	UBC9 SUMO inh	VIM-2 inhibitor	IMP-1 inh	FID counter	Yeast Mot1 SUMO
CCC(C)NCCOc1ccccc1C (centres undefined)	386	0	0	0	28	0	0
Cc1ccc(C2C(C(=O)c3cccs3)=C(O)C(=O)N2c2ccc(S(N)(=O)=O)cc2)cc1 (centres undefined)	931.7	0	0	0	0	0	0
Cc1c(O)ccc2c3c(c(=O)oc12)CCC(C)C3 (centres undefined)	0	-	0	0	0	0	-
COc1ccc(NC2CCCN(C(=O)c3csc(C)n3)C2)cc1 (centres undefined)	774	0	0	0	0	0	0
Cc1ccc(C)c(C(=O)CCC(=O)O)c1	0	0	0	0	0	0	-
O=C(NCc1ccccn1)C1CC(c2ccc(Cl)c(Cl)c2)=NO1 (centres undefined)	+	0	0	0	0	0	0
O=C(Cc1ccccc1)N1CCCC1c1ccccc1 (centres undefined)	+	0	0	0	0	0	0
N/C(=N\c1nc(CSc2nnnn2-c2ccccc2)cc(=O)[nH]1)Nc1ccccc1	0	0	0	0	0	0	-
Cc1ccc(S(=O)(=O)NCCS(=O)(=O)N2CCN(c3ccc(F)cc3)CC2)cc1	542.6	-	-	-	-	-	0
NC(=O)C1CCCN(C(=S)Nc2cccc3ccccc23)C1 (centres undefined)	908.8	0	0	0	0	0	0
CCN(CC)c1nc2c(c(=O)[nH]c(=O)n2C)n1CCOc1ccccc1	710.1	0	0	0	0	0	0
O=C(NCc1ccccn1)C1CC(c2ccc(F)cc2)=NO1 (centres undefined)	0	0	0	0	0	0	-
O=C(COC(=O)C1CC(=O)N(Cc2ccccc2)C1)Nc1ccccc1F (centres undefined)	544	0	0	0	0	0	0
O=C(/C=C\c1cccs1)N1CCN(Cc2ccc3c(c2)OCO3)CC1	0	0	0	0	0	0	-
CCN1C(=O)CC(NCc2ccc3c(c2)OCO3)C1=O (centres undefined)	0	0	0	0	0	0	-
O=C(NC(Cc1ccccc1)C(=O)O)/C(=C/c1ccc([N+](=O)[O-])cc1)NC(=O)c1ccccc1 (centres undefined)	0	0	0	0	0	0	-
COc1cc2c(cc1OC)C(=O)N1[C@H]3c4ccccc4OC[C@@H]3[C@H](c3ccccc3)[C@]1(C)C(=O)N2	0	-	-	-	-	-	-
CCn1cc(C(=O)NCCCN2CCCC(C)C2)c(=O)c2cc(S(=O)(=O)N3CCOCC3)ccc21 (centres undefined)	0	0	0	0	0	0	-
CCN1/C(=C/c2ccc3cc(C)cc(C)c3[n+]2CC)Sc2cc(C)ccc21	-	0	0	0	0	0	-
CCN(CC)CCCn1c(=S)[nH]c2ccc(Cl)cc2c1=O	631	0	0	0	0	0	0
COC(=O)c1ccc(N2C(=O)CC(NCc3ccccc3)C2=O)cc1 (centres undefined)	+	0	0	0	0	0	0
CCc1ccc(NC(=O)CN2CCCN(S(=O)(=O)c3ccc(F)cc3)CC2)cc1	0	0	0	0	0	0	-
COc1ccc(N2CCN(C(=O)CNC(=O)Cc3ccc(Cl)cc3)CC2)cc1	410	0	0	0	0	0	0
Cc1ccc(OCC(=O)O/N=C(\N)Cc2ccc(Cl)cc2)cc1	0	0	0	0	0	0	-
COCC(=O)n1nc(-c2ccc(C)cc2)nc1NCc1ccc(F)cc1	-	0	0	0	0	0	-
SMILES	SUMO Mot1 rescue	NALP1 inh	UBC9 SUMO inh	VIM-2 inhibitor	IMP-1 inh	FID counter	Yeast Mot1 SUMO
COCC(=O)n1nc(-c2ccccc2)nc1NCc1ccc(N(C)C)cc1	862	0	0	0	0	0	0
O=C(CSc1nnc(-c2cccs2)n1CC1CCCO1)N1CCCC1 (centres undefined)	0	0	0	0	0	0	-
COCC(=O)n1nc(-c2ccc(Cl)cc2)nc1NCc1ccc(F)cc1	539	0	0	0	0	0	0
Cc1ccc(N(C(=O)Cn2nnc3ccccc32)C(C(=O)NC2CCCCC2)c2cn(C)nc2C)cc1 (centres undefined)	835	0	0	0	0	0	0
O=C(CSc1nnc(NC(=O)C2CC2)s1)NCc1ccc(F)cc1	0	0	0	0	0	0	-
CC(C)(C)n1nnnc1C(c1ccc(Cl)cc1)N(Cc1cccnc1)Cc1ccco1 (centres undefined)	436.7	0	0	0	0	0	0

Compound activity as filed in PubChem.
